Data from ChEMBL document CHEMBL1131523 (J Med Chem, 1998).
Peptide text beside a SMILES is read from it.

Legend:
[1] = Partition coefficient (logD1.0); format: physicochemical; settings: octanol/water, pH 1
Summary of the method: (§1)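 log D measured in n-octanol/aqueous phosphate buffer (0.02 mol L-1) by centrifugal partition chromatography in a multilayer coil separator–extractor at room temperature. UV detection was at the pH-dependent λmax. log D was computed from solute and solvent-front retention times, flow rate and column capacity. t0 came from K2Cr2O7 (pH > 4.5), CoCl2 (acidic pH) or biphenyl.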

[2] = compound was evaluated for reverse occurs for the rate constant(log K-1) at pH 7.4; format: ADME; settings: buffer
Summary of the method: (§2)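 Transfer rate constants were measured in a triphasic water/octanol/water system (Kochi's flask). Compound in 40 mL of 0.06 mol L-1 phosphate buffer sat in compartment A, and 40 mL of the same buffer at the same pH sat in compartment B. 80 mL octanol was layered over both compartments.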

[3] = compound was evaluated for rate constant of transfer (log K1) at pH 7.4; format: ADME; summary of the method: as §2
[4] = compound was evaluated for reverse occurs for the rate constant(log K-1) at pH 1.0; format: ADME; settings: buffer; summary of the method: as §2
[5] = (§3) Partition coefficient (logD3.0); format: physicochemical; settings: octanol/water, pH 3
[6] = compound was evaluated for rate constant of transfer (log K1) at pH 3.0; format: ADME; summary of the method: as §2
[7] = compound was evaluated for rate constant of transfer (log K1) at pH 1.0; format: ADME; summary of the method: as §2
[8] = compound was evaluated for reverse occurs for the rate constant(log K-1) at pH 3.0; format: ADME; settings: buffer; summary of the method: as §2
[9] = compound were evaluated for rate constant of transfer (log K1) at pH 7.4; format: ADME; summary of the method: as §2
[10] = as §3; settings: octanol/water, pH 3
[11] = Partition coefficient (logD9.4); settings: octanol/water, pH 9.4
[12] = Partition coefficient (logD6.8); settings: octanol/water, pH 6.8
[13] = Partition coefficient (logD1.5); settings: octanol/water, pH 1.5
[14] = Pharmacokinetic parameter :drug bound to plasma was reported; format: ADME, cell-free
[15] = Pharmacokinetic parameter :half life in humans was reported; format: ADME, organism-based; settings: human, in vivo; read-out: T1/2 beta (converted)
[16] = Pharmacokinetic parameter :volume apparent of distribution was reported; format: ADME, organism-based; settings: in vivo
[17] = compound was evaluated for saturable association constant (nKa) of isolated serum protein VLDL
[18] = compound was evaluated for saturable association constant (nKa) of isolated serum protein LDL
[19] = Lipophilicity parameter log Pdod N; format: physicochemical; settings: dodecane/water
[20] = Lipophilicity parameter log Poct N; settings: octanol/water
[21] = (§4) Partition coefficient (logD7.4); format: physicochemical; settings: octanol/water, pH 7.4
[22] = Partition coefficient between dodecane and water (logDdod7.4); format: physicochemical; settings: pH 7.4
[23] = Partition coefficient (logD4.6); format: physicochemical; settings: octanol/water, pH 4.6; summary of the method: as §1
[24] = compound was evaluated for rate constant of transfer (log K1) at pH 8.8; format: ADME; summary of the method: as §2
[25] = compound was evaluated for reverse occurs for the rate constant(log K-1) at pH 4.6; format: ADME; settings: buffer; summary of the method: as §2
[26] = compound was evaluated for reverse occurs for the rate constant(log K-1) at pH 8.8; format: ADME; settings: buffer; summary of the method: as §2
[27] = compound was evaluated for rate constant of transfer (log K1) at pH 4.6; format: ADME; summary of the method: as §2
[28] = as §4; format: physicochemical; settings: octanol/water, pH 7.4; summary of the method: as §1; remark: listed apart in the source

Log K-1 [2] | Log K1 [3] | logD ([5]; read-out: logD) | B [14] | Vd [16] | SMILES | other results
-1.73 | -1.22 | 0.14 |  |  | CN(C(=O)C1=C(O)c2ccccc2S(=O)(=O)N1C)c1ccccn1 | logD [1]: -0.12; Log K-1 [4]: -1.69; logD [5]: 0.14; Log K1 [6]: -1.19; Log K1 [7]: -1.51; Log K-1 [8]: -1.63
 |  | 0.07 |  |  | COC1=C(C(=O)Nc2ccccn2)N(C)S(=O)(=O)c2ccccc21 | Log K-1 [4]: -1.69; Log K1 [7]: -1.32
-1.77 | -2.55 |  |  |  | CC(C)C[C@H](N)C(=O)N[C@@H](Cc1ccccc1)C(=O)O (H-Leu-Phe-OH) | 
-1.57 |  | -1.02 |  |  | N[C@@H](Cc1ccccc1)C(=O)N[C@@H](Cc1ccccc1)C(=O)O (H-Phe-Phe-OH) | Log K1 [9]: -2.29
-1.74 | -1.94 | -0.52 |  |  | N[C@@H](Cc1c[nH]c2ccccc12)C(=O)N[C@@H](Cc1ccccc1)C(=O)O (H-Trp-Phe-OH) | 
-1.72 | -2.73 | -1.38 |  |  | N[C@@H](Cc1c[nH]c2ccccc12)C(=O)N[C@@H](Cc1ccc(O)cc1)C(=O)O (H-Trp-Tyr-OH) | 
 |  | 0.86 |  |  | Cc1ccc(/C(=C\CN2CCCC2)c2cccc(/C=C/C(=O)O)n2)cc1 [ACRIVASTINE] | logD [10]: -0.48; logD [11]: 0.24; logD [12]: -0.03; logD [13]: -0.93
 |  |  | 96% | 48 L/kg | COc1ccc(CCN2CCC(Nc3nc4ccccc4n3Cc3ccc(F)cc3)CC2)cc1 [ASTEMIZOLE] | half-life [15]: 26 h
 |  |  | 72% | 10 L/kg | CN(C)CCC(c1ccc(Br)cc1)c1ccccn1 (stereo unspecified) [BROMPHENIRAMINE] | half-life [15]: 24.9 h
 |  |  | 98% | 2.4 L/kg | CC(C)(C(=O)O)c1ccc(C(=O)CCCN2CCC(OC(c3ccccc3)c3ccccc3)CC2)cc1 [CAREBASTINE] | half-life [15]: 16 h
 |  |  |  |  | O=C(O)COCCN1CCN(C(c2ccccc2)c2ccc(Cl)cc2)CC1 (stereo unspecified) [CETIRIZINE] | nKa [17]: 289 M/M; nKa [18]: 2.21 M/M
 |  |  | 72% | 5.9 L/kg | CN(C)CCC(c1ccc(Cl)cc1)c1ccccn1 (stereo unspecified) [CHLORPHENIRAMINE] | 
 |  |  | 98% |  | CN(C)CCOC(c1ccccc1)c1ccccc1 [DIPHENHYDRAMINE] | 
 |  |  | 65% |  | CC(C)(C(=O)O)c1ccc(C(O)CCCN2CCC(C(O)(c3ccccc3)c3ccccc3)CC2)cc1 (stereo unspecified) [FEXOFENADINE] | 
 |  | 1.03 |  |  | CC(CCc1ccccc1)NCC(O)c1ccc(O)c(C(N)=O)c1 (stereo unspecified) [LABETALOL] | logD [23]: -0.8; Log K1 [24]: -0.89; Log K-1 [25]: -1.58; Log K-1 [26]: -2.22; Log K1 [27]: -2.07
 |  |  | 97% |  | CCOC(=O)N1CCC(=C2c3ccc(Cl)cc3CCc3cccnc32)CC1 [LORATADINE] | 
-1.75 | -1.53 | 1.43 |  |  | CN1C(C(=O)Nc2ccccn2)=C(O)c2ccccc2S1(=O)=O [PIROXICAM] | logD [1]: 0.63; Log K-1 [4]: -1.93; Log K1 [6]: -0.69; Log K1 [7]: -1; logD [28]: -0.08; Log K-1 [8]: -2.42
 |  |  | 98% | 2.9 L/kg | CC(C)(C)c1ccc(C(O)CCCN2CCC(C(O)(c3ccccc3)c3ccccc3)CC2)cc1 (stereo unspecified) [TERFENADINE] | half-life [15]: 23 h
 |  |  | 90% | 8.7 L/kg | Cc1ccc(/C(=C\CN2CCCC2)c2ccccn2)cc1 [TRIPROLIDINE] | half-life [15]: 30 h

SMILES | Log K-1 [2] | Log K1 [3] | logD ([5]; read-out: logD) | B [14] | Vd [16] | other results
CN1CCCC(n2nc(Cc3ccc(Cl)cc3)c3ccccc3c2=O)CC1 (stereo unspecified) [AZELASTINE] |  |  |  |  | 14.5 L/kg | half-life [15]: 25 h
OCCOCCN1CCN(C(c2ccccc2)c2ccc(Cl)cc2)CC1 (stereo unspecified) [HYDROXYZINE] |  |  |  |  | 30.5 L/kg | Log Pdod N [19]: 1.25; logP [20]: 3.5; half-life [15]: 20 h; logD [21]: 3.1; logD [22]: 0.9
CNCc1ccccc1 [N-BENZYLMETHYLAMINE] | -1.94 | -0.78 | 0.86 |  |  | 
Oc1ccccc1 [PHENOL] | -2.5 | -0.68 | 1.54 |  |  | 
c1ccncc1 [PYRIDINE] | -1.7 | -0.83 |  |  |  | 
